Assay outcomes: PubChem BioAssay, Broad Institute
CAL PDZ FP-1: inhibitors of human CAL PDZ peptide binding; Q9HD26; purified CAL PDZ, TMR-peptide fluorescence polarization, 1 h; inhibition, % at 24.9 µM; actives 0.92% (n = 300,000);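 active means mean inhibition of at least 30% with at least half of replicates also reaching 30%; inconclusive means no clear call, values can overlap the other calls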
miR-122 sensor: blocks miR-122 activity in Huh7 sensor cells. Huh7 miR-122 Renilla luciferase sensor, 48 h; neutral wells = 0, positive control = 100. activation (reporter increase), % at 12.5 µM. actives 0.3% (n = 340,000);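 active means mean replicate activation score at least 90 and every replicate individually at or above 90; inconclusive means only one of the two criteria met; inactive means neither criterion met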;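 further: higher luciferase means less miR-122 activity so hits act as miR-122 inhibitors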
CAL PDZ FP-2: inhibitors of human CAL PDZ peptide binding; actives 0.02% (n = 330,000); Q9HD26; inhibition, % at 20 µM; purified CAL PDZ, TMR-peptide fluorescence polarization, 1 h;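 active means highest replicate inhibition of at least 40%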
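Control set: unlabelled peptide and DMSO controls / Material: purified CerCALP PDZ construct / Timing: 1 h incubation at room temperature before polarization reading / Doses: 20 µM, one dose / Detection: fluorescence polarization (mP)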
ARNT-TACC3 inh: disrupts binding between human ARNT and TACC3 | inhibition, % at 9.99 µM | actives 0.66% (n = 390,000) | Q9Y6A5 | AlphaScreen His-ARNT PAS-B/GST-TACC3 binding, luminescence; TACC3 fragment carries E629A point mutation;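 active means mean inhibition of replicates at least 50% and at least half of replicates each reaching 50%; inconclusive means half or more replicates reach 50% but mean below 50%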
PGC1a acetyl inh: PGC1a acetylation modulation, inhibitor mode | inhibition, % at 15.6 µM | actives 0.17% (n = 350,000) | U2OS PGC1a acetylation, AlphaScreen anti-acetyl-lysine; with virally co-expressed GCN5 acetyltransferase;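 active means every replicate shows inhibition of at least 40%; inconclusive means mean inhibition at least 40% but some replicate below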
CFTR F508del cor: correctors of CFTR F508del function in bronchial epithelial cells. actives 0.36% (n = 350,000). CFBE cells, YFP halide quenching; stimulated with forskolin plus potentiator P3; % fluorescence drop versus neutral controls. AID 720511. activity (quench increase), % at 7.58 µM;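 active means mean added fluorescence quench of at least 8% versus neutral control, with both replicates also reaching 8%; inconclusive means only one of the mean or replicate conditions met; inactive means mean below 8% and not both replicates reaching 8%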;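 further: cells transiently co-express mutant CFTR-F508del with the halide-sensitive YFP; corrector assay measuring rescue of mutant channel to the surface after 24 h compound exposure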
Large screens that a line does not name were inactive. Sampled rows, rich in hits. Any-hit rate of the full collection: about 1.7%.

Brc1ccc(-c2nn3c(-c4ccco4)nnc3s2)o1	none (no result: CFTR F508del cor)
O=S(=O)(NCCc1ccncc1)c1ccc(F)cc1	none (no result: miR-122 sensor, PGC1a acetyl inh)
CCn1ccc(C(=O)NC2C(=O)N3C(C(=O)O)=C(C)CSC23)n1 (stereo unspecified)	none (no result: CFTR F508del cor)
COc1ccc([N+](=O)[O-])cc1N1C(=O)c2cccnc2C1=O	ARNT-TACC3 inh 50 (no result: PGC1a acetyl inh)
COc1cccc2c1C(=O)c1c(O)c3c(c(O)c1C2=O)C[C@@](O)(C(C)=O)C[C@@H]3O[C@H]1C[C@H](N)[C@H](O)[C@H](C)O1	PGC1a acetyl inh 50.9, CFTR F508del cor 75.4
COC(=O)C(C(=O)OC)=C(/C=C/C=C/N(C)C)N(C)C	none (no result: CAL PDZ FP-2, CFTR F508del cor)
CCCCn1c(O)c(N=Nc2ccccn2)c2ccccc21	none (no result: miR-122 sensor, PGC1a acetyl inh, CFTR F508del cor)
COc1ccc2c3c([nH]c2c1)[C@H](CO)N(C(=O)c1ccncc1)CC31CN(C(=O)CC2CC2)C1	none (no result: CAL PDZ FP-1, miR-122 sensor, CAL PDZ FP-2, ARNT-TACC3 inh)
CO[C@H]1CN(C)C(=O)c2cc(NC(=O)C3CCCC3)ccc2OC[C@@H](C)N(CCC(F)(F)F)C[C@H]1C	none (no result: CAL PDZ FP-1, CAL PDZ FP-2, PGC1a acetyl inh)
O=S(=O)(O)c1ccc(N=NNc2ccc(Br)cc2)cc1	CAL PDZ FP-1 52
CCOC(=O)c1cc(S(=O)(=O)NCCc2ccccc2)cn1C	miR-122 sensor 114
N#CC(C#N)=C1C=CC=CN1/C(=C\c1ccco1)C(=O)c1ccccc1	none (no result: miR-122 sensor, PGC1a acetyl inh)
C=CC1=C(C(=O)O)N2C(=O)[C@@H](NC(=O)/C(=N\O)c3csc(N)n3)[C@H]2SC1 (stereo in doubt)	ARNT-TACC3 inh 64
CC1CCCCN1S(=O)(=O)c1ccc(C(=O)Nc2nnc(-c3ccco3)o2)cc1 (stereo unspecified)	none (no result: PGC1a acetyl inh)
CCSc1nnc(NC(=O)CN2C(=O)NC3(CCCC3)C2=O)s1	CAL PDZ FP-1 78 (no result: miR-122 sensor, PGC1a acetyl inh)
CCCNC(=O)N1[C@@H]2CN(C(=O)c3ccc(F)cc3)c3ccccc3[C@@H]2[C@@H]1CO	none (no result: CAL PDZ FP-1, CAL PDZ FP-2)
CCCn1cnc2c(SCCc3ccccc3)nc(N)nc21	CAL PDZ FP-1 54 (no result: CAL PDZ FP-2, PGC1a acetyl inh)
S=c1c2c(nc3nc[nH]n13)CCC2	ARNT-TACC3 inh 35.1 (no result: CAL PDZ FP-1, miR-122 sensor, PGC1a acetyl inh)
COCC(=O)N1CC[C@@H]2[C@H]1c1cc(C#Cc3cccc(F)c3)ccc1N[C@@H]2CO	none (no result: CAL PDZ FP-1, CAL PDZ FP-2)
CC(C)c1c(O)ccc2c1CC[C@H]1C(C)(C)CCC[C@]21C	CFTR F508del cor 9.0
CO[C@@H]1CN(C)C(=O)c2cc(NS(C)(=O)=O)ccc2OC[C@@H](C)N(C(=O)C2CCCCC2)C[C@@H]1C	none (no result: CAL PDZ FP-1, CAL PDZ FP-2, PGC1a acetyl inh)
COCC(=O)Nc1ccc(N2CCOCC2)c(S(=O)(=O)Nc2ccc(OC)cc2)c1	CAL PDZ FP-1 inconclusive
CC(C)NC(=O)Nc1ccc2c(c1)C(=O)N([C@@H](C)CO)C[C@@H](C)[C@@H](CN(C)Cc1ccc(C(=O)O)cc1)O2	none (no result: CAL PDZ FP-1, CAL PDZ FP-2)
CCCn1nnc(NC(=O)c2cccc(Cl)c2)n1	none (no result: CAL PDZ FP-2, CFTR F508del cor)
CCCN(CC(=O)Nc1ccccc1C)C(=O)CCCc1c[nH]c2ccccc12	CAL PDZ FP-1 131.5
Cc1ccc(-c2n[nH]c(=O)c3ccccc23)cc1S(=O)(=O)NCCN1CCOCC1	CAL PDZ FP-1 42, miR-122 sensor inconclusive (no result: CAL PDZ FP-2, CFTR F508del cor)
Cc1cc([N+](=O)[O-])cc(/C=N\NC(=O)C2COc3ccccc3O2)c1O (stereo unspecified)	ARNT-TACC3 inh 43
COC(=O)c1ccc(OCc2nn[nH]n2)cc1	CAL PDZ FP-1 61
CC1(C)C=C2C(=NN(c3ccccc3)C(N)=C2C#N)CO1	ARNT-TACC3 inh 46.0 (no result: miR-122 sensor, PGC1a acetyl inh)
CO[C@@H]1CN(C)C(=O)c2cc(NC(C)=O)ccc2OC[C@@H](C)N(CCC(F)(F)F)C[C@@H]1C	none (no result: CAL PDZ FP-1, CAL PDZ FP-2)
CC1CCC2C(=O)N(c3ccc(C(=O)Oc4cccc5cccnc45)cc3)C(=O)C2C1 (stereo unspecified)	ARNT-TACC3 inh 49 (no result: miR-122 sensor, PGC1a acetyl inh, CFTR F508del cor)
O=C(Nc1ccccc1)c1cc([N+](=O)[O-])ccc1NC1CCCCC1	miR-122 sensor 123 (no result: PGC1a acetyl inh)
CCC(=O)Nc1ccc(S(=O)(=O)NCCc2ccccc2)cc1	miR-122 sensor inconclusive (no result: CFTR F508del cor)
C[C@@H]1CN([C@@H](C)CO)C(=O)c2cc(C#Cc3ccccc3F)cnc2O[C@@H]1CN(C)S(=O)(=O)c1ccccc1F	none (no result: CAL PDZ FP-1, CAL PDZ FP-2)
CCSc1nnc(NC(=O)CSC2=NCCS2)s1	PGC1a acetyl inh 94 (no result: miR-122 sensor)
Cc1ccc(-c2nc3c(c(=O)[nH]c(=O)n3Cc3ccccc3)n2C)o1	CAL PDZ FP-1 31 (no result: miR-122 sensor, PGC1a acetyl inh)
COc1ccc(OCC(O)CN2CCN(Cc3ccc4c(c3)OCO4)CC2)cc1 (stereo unspecified)	ARNT-TACC3 inh 47 (no result: miR-122 sensor, PGC1a acetyl inh, CFTR F508del cor)
CCS(=O)(=O)Nc1ccc2c(c1)C(=O)N(C)C[C@@H](OC)[C@H](C)CN(Cc1nccs1)[C@@H](C)CO2	none (no result: CAL PDZ FP-1, CAL PDZ FP-2)
O=S(=O)(N[C@H]1CC[C@H](CCn2cc(C3(O)CCCC3)nn2)O[C@H]1CO)c1ccccc1	none (no result: CAL PDZ FP-1, miR-122 sensor, CAL PDZ FP-2)
Cc1ccc(C(=O)n2nc(-c3ccccc3)nc2NCc2ccco2)cc1	none
COc1ccccc1S(=O)(=O)N1CC[C@@H]2[C@@H](CO)Nc3ccc(-c4ccc(F)cc4)cc3[C@@H]21	none (no result: CAL PDZ FP-1, CAL PDZ FP-2)
Oc1ccc2ccccc2c1/C=C/c1ccc2c(Br)cc(Br)c(O)c2n1	CFTR F508del cor 13
CC(OC(=O)CCCC(=O)Nc1ccc(F)cc1)C(=O)c1ccccc1 (stereo unspecified)	CFTR F508del cor 9.4
O=C(COc1ccc(-n2cnnn2)cc1)NC(=O)NCc1ccccc1	CAL PDZ FP-1 50 (no result: CFTR F508del cor)
